Kir21 inh: inhibitors of mouse Kir2.1 inward-rectifier potassium channel | 0.85% of 310,000 active | P35561 | HEK293-Kir2.1, FluxOR thallium flux fluorescence; stronger effect = lower value | AID 1672 | B-score at 10 µM;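 active = fluorescence ratio B-score at or below minus 3 SD of library scores, with starting-brightness B-score within 2 SD, cut at about -4.2 in these data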;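 also: channel flux triggered by added potassium and thallium sulfate stimulus; B-score of peak minus minimum fluorescence over baseline after thallium stimulus; more negative B-score means stronger Kir2.1 block with less thallium influx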
KCNK9 block: human KCNK9 channel inhibition | AID 488922 | Q9NPC2 | B-score at 10 µM | 1.2% of 310,000 active | HEK293 KCNK9, FluxOR thallium flux fluorescence; stronger effect = lower value;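 active = ratio B-score over 3 SD below the library mean, with starting fluorescence within 5 SD of its mean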;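 also: negative B-score means less thallium flux so channel inhibition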
Target sequence (Q9NPC2 whole entry, looked up): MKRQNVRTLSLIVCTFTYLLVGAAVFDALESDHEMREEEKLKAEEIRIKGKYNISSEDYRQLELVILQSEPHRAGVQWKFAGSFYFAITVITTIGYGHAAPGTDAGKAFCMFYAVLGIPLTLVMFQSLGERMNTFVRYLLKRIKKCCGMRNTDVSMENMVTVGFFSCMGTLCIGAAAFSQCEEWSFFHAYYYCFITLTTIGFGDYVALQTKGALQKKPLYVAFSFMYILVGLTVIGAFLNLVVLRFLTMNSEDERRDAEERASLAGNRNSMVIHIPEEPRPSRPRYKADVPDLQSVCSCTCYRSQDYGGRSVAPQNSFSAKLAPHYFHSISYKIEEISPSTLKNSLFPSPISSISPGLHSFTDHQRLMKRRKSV
hERG rescue: compounds protecting human hERG from proarrhythmic drug block | Q12809 | CHO-hERG, FluxOR thallium flux, dofetilide IC70 present | activation (rescue from dofetilide block), less the hit threshold, % at 10 µM | 0.51% of 310,000 active | AID 1511;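 active = activation above the mean of controls blocked by dofetilide plus 5 SD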;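 also: thallium influx through hERG after potassium depolarization seen as dye fluorescence rise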
KCNQ1 block: inhibitors of human KCNQ1 potassium channel; P51787; 1.3% of 310,000 active; B-score at 10 µM; CHO-K1 KCNQ1, FluxOR thallium flux fluorescence; stronger effect = higher value;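 active = compounds whose thallium flux B-score, printed positive for inhibition, exceeds three library SD while starting fluorescence stays within three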;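 also: channel opened by potassium depolarization with thallium stimulus after 20 min compound exposure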
KCNK3 inh: human KCNK3 channel inhibition, primary screen. O14649. CHO-KCNK3 thallium flux, FluxOR fluorescence; stronger effect = lower value. B-score at 10 µM. 0.84% of 340,000 active;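 active = B-score under library mean minus 4 SD, starting fluorescence ratio at most library mean plus 5 SD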;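 also: more negative B-score means stronger inhibition of thallium flux through KCNK3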
Target sequence (O14649 whole entry, looked up): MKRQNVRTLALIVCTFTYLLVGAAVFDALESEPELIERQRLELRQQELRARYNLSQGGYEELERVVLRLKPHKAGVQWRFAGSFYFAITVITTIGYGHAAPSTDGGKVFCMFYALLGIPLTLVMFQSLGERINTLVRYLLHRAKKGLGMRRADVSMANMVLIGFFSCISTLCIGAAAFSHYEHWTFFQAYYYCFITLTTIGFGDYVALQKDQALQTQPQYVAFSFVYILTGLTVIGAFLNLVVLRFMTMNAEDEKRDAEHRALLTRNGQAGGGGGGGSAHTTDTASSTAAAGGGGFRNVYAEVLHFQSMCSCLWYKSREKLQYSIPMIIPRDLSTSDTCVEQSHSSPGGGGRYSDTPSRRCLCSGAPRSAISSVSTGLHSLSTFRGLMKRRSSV
KCNQ1 act: human KCNQ1 channel potentiation or activation | CHO-K1 KCNQ1, thallium flux FluxOR fluorescence; stronger effect = higher value | 0.35% of 310,000 active | B-score at 10 µM;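 active = fluorescence ratio B-score, a plate-corrected score, at least three library SD, with initial intensity B-score within 5 SD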
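assay system = KCNQ1-transfected CHO-K1 cells | medium = assay buffer with matched DMSO | probe or stimulus = depolarizing K+/Tl+ stimulus, K2SO4 and Tl2SO4 each 12.5 mM in 5x stock | dosing = single dose | incubation = dye 90 min, compound 20 min, room temperature | detection = kinetic FluxOR fluorescence, 10 s baseline plus 110 s post-stimulus | evaluation = ratio B score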
KCNK9 block conf: confirmation of human KCNK9 potassium channel inhibitors | 43% of 4,900 active | HEK293 KCNK9 cells, FluxOR thallium flux fluorescence | inhibition, % at 10 µM | shares compounds with KCNK9 block | AID 492992;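 active = thallium signal inhibited by more than 5 SD of the compound-free buffer control wells, on both duplicate plates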;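 also: 0% = assay buffer control wells without compound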
Kir2-1 spec: mouse Kir2.1 off-target activity of KCNK9 modulators. 4% of 4,900 active. shares compounds with KCNK9 block. Kir2.1 cells, FluxOR thallium flux fluorescence. inhibition, % at 10 µM;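 active = thallium signal drop more than 5 SD beyond the mean of the no-compound control wells, seen in both duplicate plates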;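 also: signal is fluorescence rise after thallium addition divided by baseline fluorescence; plate controls were assay buffer only for no effect and full block by chlorpromazine control for full effect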
HEK293 Tl ctr: second counter-screen for KCNK9 modulators: effect in non-induced cells; inhibition, % at 10 µM; 40% of 4,900 active; non-induced KCNK9-HEK293, FluxOR thallium flux; shares compounds with KCNK9 block;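 active = thallium signal drop beyond 5 SD of the untreated control mean, on both duplicate plates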;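 also: plate controls were buffer only IC0 wells for no effect and SID17386958 at its maximal inhibitory level for full effect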
KCNK3 inh conf: human KCNK3 channel inhibition, confirmation assay. shares compounds with KCNK3 inh. CHO-KCNK3 thallium flux, FluxOR fluorescence; 0% buffer, 100% carvedilol maximal block. ratio percent of control, % at 10 µM. 99% of 2,400 active;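 active = ratio percent of control, averaged over triplicates, above buffer control mean plus 5 SD, cut at about 64% in these data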;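 also: ratio is the fluorescence rise from min to max over baseline after thallium stimulus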
KCNK3 noninduced: KCNK3 inhibitor counter-screen hit in non-induced cells; shares compounds with KCNK3 inh; non-induced KCNK3 parental cells, FluxOR thallium flux; stronger effect = lower value; thallium flux ratio (lower = more inhibition) at 10 µM; 40% of 2,400 active;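 active = thallium flux ratio, averaged over three wells, more than 5 SD below the buffer control mean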;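 also: host cells are CHO cells without KCNK3 induction; ratio is peak minus trough fluorescence over baseline then normalized to buffer controls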
Starred values were filed as active, the others as inactive; i = inactive; nt = no result shown. The list is not random: actives were taken first. Their share in the collection is about 3.7%.

SMILES | Kir21 inh | KCNK9 block | hERG rescue | KCNQ1 block | KCNK3 inh | KCNQ1 act | KCNK9 block conf | Kir2-1 spec | HEK293 Tl ctr | KCNK3 inh conf | KCNK3 noninduced
CCOC(=O)N1CCN(C(=O)c2ccc(Cl)c(NC(=O)c3cccs3)c2)CC1 | nt | nt | nt | nt | i | nt | nt | nt | nt | nt | nt
O=C(CN(C(=O)c1ccccc1Cl)C1CCCCC1)Nc1ccc(Cl)c([N+](=O)[O-])c1 | -0.37 | -11* | -15 | 8* | i | i | 36%* | i | 29%* | 98* | 0.16*
CCOC(=O)CC(NCc1ccc(OC)c(OCC)c1)c1ccc(C)cc1 (stereo not drawn) | 0.01 | i | -8 | i | i | i | i | i | i | nt | nt
Cc1cccc(N2CCN(C3CCCCC3NS(=O)(=O)c3ccccc3)CC2C)c1 (stereo not drawn) | 0.15 | -15* | -9 | i | -9.2* | i | 44%* | i | 45%* | 115* | 0.15*
Cc1cc(C)c2cc(CN(CC3CCCO3)C(=S)NCc3ccco3)c(=O)[nH]c2c1 (stereo not drawn) | 1.2 | -9.5* | -11 | i | -9.8* | i | 29%* | i | 33%* | 113* | i
COc1cccc(CNCC(O)(c2ccc(Cl)cc2)c2ccc(Cl)cc2)c1 | -0.38 | -13* | -29 | 7* | i | i | i | i | 38%* | 139* | 0.15*
Cc1cc(C(C)(C)C)ccc1OC(=O)C1=CC=CN2CCS(=O)(=O)N=C12 | nt | nt | nt | nt | i | nt | nt | nt | nt | nt | nt
Cc1ccc(C(=O)NCc2ccc(N3CCN(C(=O)OC(C)(C)C)CC3)cc2)cc1 | -0.82 | i | -16 | i | i | i | i | i | i | nt | nt
CC(=O)c1ccc(S(=O)(=O)N2CCN(C(=O)CSc3ccc(F)cc3)CC2)cc1 | 0.55 | i | -9 | i | i | i | nt | nt | nt | nt | nt
Cc1cc(NC(=S)N(CCN2CCCCC2)Cc2ccco2)ccc1Cl | 1.7 | -8.2* | -13 | i | -11* | i | 25%* | i | 28%* | 108* | i
CCn1nc(C(=O)OC(C(=O)c2c[nH]c3ccccc23)c2ccccc2)c2ccccc2c1=O (stereo not drawn) | -0.02 | -11* | -20 | 8* | -9* | i | 32%* | i | i | 89* | i
Cc1cccc2sc(N(CCCN(C)C)C(=O)c3ccc(C(=O)c4ccccc4)cc3)nc12 | 1.5 | i | -23 | i | i | i | i | i | i | nt | nt
N/C(=N\c1nc(CSc2ccc(Cl)cc2)cc(=O)[nH]1)Nc1cccc2ccccc12 | 0.01 | i | -3 | i | i | i | i | i | i | nt | nt
Clc1ccc(-c2nc3cnccn3c2Nc2ccc3c(c2)OCO3)cc1 | 2.4 | -12* | -15 | i | -9.7* | i | 60%* | i | 24%* | 105* | i
CSc1nc(C(=O)N2CCCC(N3CCN(c4ccccc4C)CC3)C2)cs1 (stereo not drawn) | -0.46 | i | -14 | i | i | i | i | i | i | nt | nt
COc1ccccc1NC(=O)c1ccc(CN(c2cc(Cl)ccc2C)S(=O)(=O)c2ccccc2)cc1 | 0.47 | i | -4 | i | i | i | nt | nt | nt | nt | nt
COCCn1c(SCCOc2ccccc2)nc2ccccc2c1=O | -2.3 | -11* | -11 | i | -9* | i | 38%* | i | 46%* | 114* | 0.14*
COc1ccc(CNC(=O)C(C)OC(=O)c2cccc(N(C)C)c2)cc1 (stereo not drawn) | nt | nt | nt | nt | i | nt | nt | nt | nt | nt | nt
Cc1ccc(CN2CCCN(Cc3c(F)cccc3Cl)S2(=O)=O)cc1 | -0.13 | -14* | -5 | i | -10* | i | 60%* | i | 43%* | 113* | i
Cc1cccc(-c2ocnc2C(=O)Nc2ccccc2NC(=O)c2ccccn2)c1 | 0.69 | -11* | -9 | i | -9.7* | i | 36%* | i | 29%* | 109* | 0.16*
CC1CCC(C(C)C)C(OC(=O)Cn2nnc3c(cnn3-c3ccccc3)c2=O)C1 (stereo not drawn) | -1.3 | i | -20 | i | i | i | nt | nt | nt | nt | nt
CCn1c(COc2ccc(C)cc2)nnc1SCC(=O)C(C)(C)C | -2.7 | i | 0 | i | i | i | nt | nt | nt | nt | nt
Cc1nc(SCc2nc3c(F)cccc3[nH]2)c2oc3ccccc3c2n1 | nt | nt | nt | nt | i | nt | nt | nt | nt | nt | nt
N#Cc1nc(COc2ccc(F)cc2)oc1N1CCCCC1 | -0.32 | i | -14 | i | i | i | i | i | i | nt | nt
CCN(CC)C(=O)CSc1nc2sc3c(c2c(=O)n1-c1ccc(C)cc1)CC(C)(C)SC3 | 1 | i | -7 | i | -17* | i | i | i | 26%* | 121* | 0.14*
SMILES | Kir21 inh | KCNK9 block | hERG rescue | KCNQ1 block | KCNK3 inh | KCNQ1 act | KCNK9 block conf | Kir2-1 spec | HEK293 Tl ctr | KCNK3 inh conf | KCNK3 noninduced
COc1ccc(OC)c(N(C)S(=O)(=O)c2cc3c(cc2C)NC(=O)CO3)c1 | 1.6 | i | -10 | i | i | i | nt | nt | nt | nt | nt
Cn1ncc(C#N)c1/N=C/N(Cc1ccccc1)Cc1ccccc1 | 0.37 | -15* | -11 | i | -8.9* | i | 36%* | i | 29%* | 114* | 0.16*
CN(CC(=O)Nc1ccc([N+](=O)[O-])cc1Br)Cc1c(F)cccc1Cl | 2 | -15* | -18 | i | -10* | i | i | i | 43%* | 95* | 0.16*
CCCCCN1C=CC=C/C1=C\C=C(C#N)C#N | 0.1 | i | -3 | i | i | i | nt | nt | nt | nt | nt
COc1cccc(C2Oc3ccccc3C3CC(c4cccs4)=NN32)c1 (stereo not drawn) | -0.03 | -12* | -9 | i | i | i | 60%* | i | i | nt | nt
CCOC(=O)c1ccccc1NC(=O)c1c(O)c2ccccc2n(CC)c1=O | 0.11 | i | -4 | i | -9.5* | i | nt | nt | nt | 112* | i
COCCn1c(C)cc(C(=O)COC(=O)c2c(C)nn(Cc3ccccc3)c2C)c1C | -1.1 | i | -6 | i | i | i | i | i | i | nt | nt
Cc1cccc(N2CCN(CCCNC(=O)c3ccc(NC(=O)C4=CSCCO4)cc3)CC2C)c1 (stereo not drawn) | -0.23 | i | -8 | i | i | i | nt | nt | nt | nt | nt
COc1ccccc1CNC(=O)c1csc(Cc2ccc(Cl)cc2)n1 | 4.6 | i | -10 | i | -13* | i | i | i | 26%* | 122* | 0.14*

Bioassay records (PubChem)
